Results on 11 compounds are retold here after ChEMBL document CHEMBL2016534 (ACS Med Chem Lett, 2011).

Activity calls are given as the source filed them. No cut-off for these calls is given here.

Series [1] concerns the target T1, Phosphatidylinositol 4,5-bisphosphate 3-kinase catalytic subunit alpha isoform (Homo sapiens, UniProt P42336). As to the kind of experiment: Inhibition of PI3Kalpha.
Series [2] concerns the target T1, Phosphatidylinositol 4,5-bisphosphate 3-kinase catalytic subunit alpha isoform. Put plainly: Inhibition of PI3Kalpha-mediated AKT phosphorylation at S473 by cell based assay.
A short description of series [3]: Metabolic stability in human liver microsomes assessed as extraction ratio. The class given is ADME, Microsome. Particulars: read-out: ERH. The procedure, abridged:
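Human liver microsome CLint scaled up with liver physiology parameters (mg HLM/g liver, g liver/kg body weight) to mL/min/kg. Predicted hepatic clearance (CLH, mL/min/kg) then calculated by the well-stirred model. Extraction ratio taken as predicted CLH divided by hepatic blood flow (QH).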

Series [4] addresses T2, Serine/threonine-protein kinase mTOR (Homo sapiens, UniProt P42345). As to the kind of experiment: Inhibition of mTOR.
Series [5] deals with T3, Phosphatidylinositol 4,5-bisphosphate 3-kinase catalytic subunit delta isoform (Homo sapiens) (UniProt O00329).
T3 sequence (whole entry): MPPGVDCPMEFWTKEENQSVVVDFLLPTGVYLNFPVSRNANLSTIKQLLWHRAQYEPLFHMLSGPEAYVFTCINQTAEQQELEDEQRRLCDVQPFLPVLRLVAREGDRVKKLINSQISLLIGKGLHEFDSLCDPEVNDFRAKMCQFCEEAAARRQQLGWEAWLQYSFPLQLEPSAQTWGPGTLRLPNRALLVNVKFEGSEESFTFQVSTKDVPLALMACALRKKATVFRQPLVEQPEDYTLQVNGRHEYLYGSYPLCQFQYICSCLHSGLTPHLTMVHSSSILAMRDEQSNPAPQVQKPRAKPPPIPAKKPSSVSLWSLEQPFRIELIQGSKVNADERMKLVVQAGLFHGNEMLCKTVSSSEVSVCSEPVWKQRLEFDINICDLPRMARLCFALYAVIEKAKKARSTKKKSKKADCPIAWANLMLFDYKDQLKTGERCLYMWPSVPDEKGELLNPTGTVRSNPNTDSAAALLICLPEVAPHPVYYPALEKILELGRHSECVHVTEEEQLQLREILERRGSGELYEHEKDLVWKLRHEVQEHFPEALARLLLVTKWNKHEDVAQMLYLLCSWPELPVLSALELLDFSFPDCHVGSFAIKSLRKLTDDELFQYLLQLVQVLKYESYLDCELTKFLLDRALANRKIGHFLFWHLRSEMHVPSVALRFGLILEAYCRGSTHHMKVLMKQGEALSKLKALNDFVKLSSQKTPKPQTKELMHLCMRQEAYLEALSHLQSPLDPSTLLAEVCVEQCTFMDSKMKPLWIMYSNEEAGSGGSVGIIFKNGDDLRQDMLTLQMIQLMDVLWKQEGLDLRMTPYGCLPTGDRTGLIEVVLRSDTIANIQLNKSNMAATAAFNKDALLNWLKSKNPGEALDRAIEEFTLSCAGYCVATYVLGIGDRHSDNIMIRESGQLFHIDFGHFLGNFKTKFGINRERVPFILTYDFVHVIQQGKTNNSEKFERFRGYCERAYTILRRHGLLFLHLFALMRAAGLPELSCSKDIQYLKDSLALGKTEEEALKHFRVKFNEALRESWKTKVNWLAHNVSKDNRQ
As to the kind of experiment: Inhibition of PI3Kdelta.

Series [6] deals with T2, Serine/threonine-protein kinase mTOR. Put plainly: Inhibition of mTOR at 1 uM.
A short description of series [7]: Metabolic stability in rat liver microsomes assessed as extraction ratio. Type of series: ADME, Microsome. The following applies: read-out: ERH.
A short description of series [8]: Metabolic stability in mouse liver microsomes assessed as extraction ratio. The class given is ADME, Microsome. Particulars: read-out: ERH.
Another series relates to MDR1 (human). Put plainly: Efflux ratio of permeability from basolateral to apical side to apical to basolateral side of dog RRCK cells expressing human MDR1. Type of series: ADME, cell-based, Canis lupus familiaris, MDCKII-LE.
Another series concerns NCI-H460. As to the kind of experiment: Cytotoxicity against human NCI-H460 cells harboring PI3KCA mutation by MTT assay. The class given is functional, cell-based.
A further series has as its system NCI-H1650. As to the kind of experiment: Cytotoxicity against PTEN deficient human NCI-H1650 cells by MTT assay. Type of series: functional, cell-based.
A further series relates to NCI-H1975. Put plainly: Cytotoxicity against human NCI-H1975 cells harboring PI3KCA mutation by MTT assay. The class given is functional, cell-based.
In a further series the test system is NCI-H23. Put plainly: Cytotoxicity against human NCI-H23 cells harboring PTEN mutation by MTT assay. Type of series: functional, cell-based.
A further series deals with CYP2D6 (Homo sapiens, UniProt P10635). As to the kind of experiment: Inhibition of CYP2D6 at 3 uM. Type of series: ADME.
Sequence of CYP2D6 (P10635 whole entry): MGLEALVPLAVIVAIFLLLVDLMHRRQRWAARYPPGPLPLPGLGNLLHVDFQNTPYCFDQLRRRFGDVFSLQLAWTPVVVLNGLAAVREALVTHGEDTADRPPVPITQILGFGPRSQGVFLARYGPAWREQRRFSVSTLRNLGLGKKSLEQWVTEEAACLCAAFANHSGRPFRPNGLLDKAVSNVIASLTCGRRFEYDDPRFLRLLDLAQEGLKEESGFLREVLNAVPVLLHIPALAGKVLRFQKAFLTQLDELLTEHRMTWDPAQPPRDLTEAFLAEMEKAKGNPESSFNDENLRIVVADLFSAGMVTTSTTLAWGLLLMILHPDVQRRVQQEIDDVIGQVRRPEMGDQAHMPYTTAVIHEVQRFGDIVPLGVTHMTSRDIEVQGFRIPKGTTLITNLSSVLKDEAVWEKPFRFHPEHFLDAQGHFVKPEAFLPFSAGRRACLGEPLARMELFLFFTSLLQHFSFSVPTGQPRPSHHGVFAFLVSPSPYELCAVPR
Series [9] can be described thus: Drug excretion in bile duct cannulated rat urine. The class given is ADME. The following applies: read-out: Drug excretion.
A further series has as its target CYP2C9 (Homo sapiens, UniProt P11712). As to the kind of experiment: Inhibition of CYP2C9 at 3 uM. Type of series: ADME.
Another series deals with T4, CYP1A2 (Homo sapiens, UniProt P05177).
T4 sequence (P05177 whole entry): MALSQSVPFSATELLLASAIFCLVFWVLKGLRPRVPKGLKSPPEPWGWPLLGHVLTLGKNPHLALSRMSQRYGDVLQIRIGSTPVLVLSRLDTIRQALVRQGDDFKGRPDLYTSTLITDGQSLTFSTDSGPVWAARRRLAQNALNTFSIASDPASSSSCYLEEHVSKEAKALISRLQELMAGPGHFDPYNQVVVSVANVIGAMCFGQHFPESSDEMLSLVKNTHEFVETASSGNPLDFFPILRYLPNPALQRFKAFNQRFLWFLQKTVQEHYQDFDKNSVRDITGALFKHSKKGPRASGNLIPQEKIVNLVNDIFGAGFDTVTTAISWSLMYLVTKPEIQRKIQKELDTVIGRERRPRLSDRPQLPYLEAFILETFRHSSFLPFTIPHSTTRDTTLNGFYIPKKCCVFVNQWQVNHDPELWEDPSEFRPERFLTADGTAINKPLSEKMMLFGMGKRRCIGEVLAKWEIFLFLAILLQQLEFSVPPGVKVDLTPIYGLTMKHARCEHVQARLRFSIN
Put plainly: Inhibition of CYP1A2 at 3 uM. The class given is ADME.

The next series deals with CYP3A4 (Homo sapiens, UniProt P08684). As to the kind of experiment: Inhibition of CYP3A4 at 3 uM. Type of series: ADME.
Sequence of CYP3A4 (P08684 whole entry): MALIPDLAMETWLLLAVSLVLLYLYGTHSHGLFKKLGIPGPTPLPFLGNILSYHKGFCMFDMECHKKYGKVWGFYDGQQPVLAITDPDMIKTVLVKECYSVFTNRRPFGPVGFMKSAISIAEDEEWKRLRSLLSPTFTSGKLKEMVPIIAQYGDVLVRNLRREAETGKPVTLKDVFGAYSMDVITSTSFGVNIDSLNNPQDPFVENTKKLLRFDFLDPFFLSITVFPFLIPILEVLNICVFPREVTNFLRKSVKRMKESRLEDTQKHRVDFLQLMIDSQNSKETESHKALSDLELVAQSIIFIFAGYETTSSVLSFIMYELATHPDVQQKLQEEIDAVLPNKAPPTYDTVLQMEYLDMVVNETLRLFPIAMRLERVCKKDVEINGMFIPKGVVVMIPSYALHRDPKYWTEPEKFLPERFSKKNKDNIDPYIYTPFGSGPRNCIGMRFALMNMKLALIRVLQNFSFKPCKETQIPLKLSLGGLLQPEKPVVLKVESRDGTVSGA
The nature of series [10]: Drug excretion in bile duct cannulated rat bile. The class given is ADME. Particulars: read-out: Drug excretion.

T1 sequence (P42336 whole entry, canonical isoform): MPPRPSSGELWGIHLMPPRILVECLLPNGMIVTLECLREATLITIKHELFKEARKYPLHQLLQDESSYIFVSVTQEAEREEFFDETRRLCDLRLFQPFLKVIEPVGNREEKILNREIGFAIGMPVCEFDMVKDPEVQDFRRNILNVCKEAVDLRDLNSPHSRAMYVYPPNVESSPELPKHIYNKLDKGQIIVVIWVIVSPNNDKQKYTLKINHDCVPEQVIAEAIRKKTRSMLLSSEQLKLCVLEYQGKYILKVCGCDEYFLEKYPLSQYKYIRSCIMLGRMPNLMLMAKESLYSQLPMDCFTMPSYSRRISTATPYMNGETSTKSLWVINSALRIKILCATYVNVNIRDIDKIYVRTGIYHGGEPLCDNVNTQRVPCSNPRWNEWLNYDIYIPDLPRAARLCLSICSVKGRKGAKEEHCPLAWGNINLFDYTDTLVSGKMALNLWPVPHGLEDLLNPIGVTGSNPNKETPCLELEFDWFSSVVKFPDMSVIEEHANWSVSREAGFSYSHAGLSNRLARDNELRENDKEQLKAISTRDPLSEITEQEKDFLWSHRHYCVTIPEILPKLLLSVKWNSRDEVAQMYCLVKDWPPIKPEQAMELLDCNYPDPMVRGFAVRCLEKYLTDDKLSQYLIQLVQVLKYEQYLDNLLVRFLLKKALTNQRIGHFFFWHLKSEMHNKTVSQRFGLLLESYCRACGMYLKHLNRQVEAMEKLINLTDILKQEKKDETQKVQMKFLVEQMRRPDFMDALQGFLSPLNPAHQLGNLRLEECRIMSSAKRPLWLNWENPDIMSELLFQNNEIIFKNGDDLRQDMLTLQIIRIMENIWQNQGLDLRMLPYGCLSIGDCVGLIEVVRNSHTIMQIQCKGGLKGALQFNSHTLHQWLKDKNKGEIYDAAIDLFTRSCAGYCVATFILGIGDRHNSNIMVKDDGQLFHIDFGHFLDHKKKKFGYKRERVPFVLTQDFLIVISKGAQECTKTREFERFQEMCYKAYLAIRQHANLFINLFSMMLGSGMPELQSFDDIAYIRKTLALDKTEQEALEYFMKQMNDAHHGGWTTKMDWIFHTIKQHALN
Sequence of CYP2C9 (P11712 whole entry): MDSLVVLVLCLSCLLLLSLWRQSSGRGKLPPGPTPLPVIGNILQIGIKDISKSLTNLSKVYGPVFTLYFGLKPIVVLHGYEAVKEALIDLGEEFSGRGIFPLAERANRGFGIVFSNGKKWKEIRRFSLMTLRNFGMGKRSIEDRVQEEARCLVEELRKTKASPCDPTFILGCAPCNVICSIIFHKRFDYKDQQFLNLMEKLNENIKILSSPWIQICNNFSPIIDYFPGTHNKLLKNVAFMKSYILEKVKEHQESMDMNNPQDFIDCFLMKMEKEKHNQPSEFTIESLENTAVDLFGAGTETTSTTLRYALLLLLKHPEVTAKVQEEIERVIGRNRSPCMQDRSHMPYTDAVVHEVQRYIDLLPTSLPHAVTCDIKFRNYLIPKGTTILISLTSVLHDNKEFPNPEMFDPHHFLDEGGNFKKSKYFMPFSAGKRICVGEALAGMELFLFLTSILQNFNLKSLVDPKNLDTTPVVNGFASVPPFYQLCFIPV

The compound `Cc1nnc(-c2sc(N3CCOCC3)c(C#N)c2-c2ccc(Cl)cc2)o1` had an inhibition constant Ki in series [1] of 1280 nM.
As to `N#Cc1c(N2CCOCC2)sc(-c2nc[nH]n2)c1-c1ccc(Cl)cc1`, the IC50 in [2] amounted to 73 nM. For the same compound, the hepatic extraction ratio in [3] was found to be 0.3. Also, the Ki in series [4] came out at 434 nM; in [1], 1.7 nM.
As to `N#Cc1ccc(-c2c(-c3ncn[nH]3)sc(N3CCOCC3)c2C#N)c(F)c1`, the inhibition result in series [5] is “Active”.
`N#Cc1c(N2CCOCC2)sc(C(N)=O)c1-c1ccc(Cl)cc1` came in with an IC50 in [2] of 760 nM. In series [1], this compound returned a Ki of 13 nM. Also, the inhibition in series [6] was 47%.
For `N#Cc1c(N2CCOCC2)sc(-c2cn[nH]n2)c1-c1ccc(Cl)cc1`, the hepatic extraction ratio in [3] worked out at 0.7. The compound also showed a Ki in series [1] of 3 nM.
In [1], `N#Cc1c(N2CCOCC2)sc(C(=O)O)c1-c1ccc(Cl)cc1` had a Ki of 230 nM.
On to `N#Cc1c(N2CCOCC2)sc(-c2cc[nH]n2)c1-c1ccc(Cl)cc1`, for which the hepatic extraction ratio in series [3] was 0.7. In addition, in series [1], affinity was put at a Ki of 1.8 nM.
For the compound `N#Cc1ccc(-c2c(-c3nnc[nH]3)sc(N3CCOCC3)c2C#N)c(F)c1`, inhibition in [2] was half-maximal at 79 nM (IC50). The results for the hepatic extraction ratio in series [3], in [7] and in series [8] were 0.35, 0.529 and 0.639, respectively. Also, the Ki was 1440 nM in series [4] and 0.6 nM in series [1]. Also, the efflux ratio in the series with MDR1 (human) was determined as 2.6.
Consider `N#Cc1c(N2CCOCC2)sc(-c2ncn[nH]2)c1-c1ccc(Cl)cc1Cl`, for which the result with NCI-H460, in the series with NCI-H1650, in the series with NCI-H1975 and in the series with NCI-H23 was Active. Also, the inhibition result in series [5] was “Active”.
Compound `N#Cc1c(N2CCOCC2)sc(-c2cn[nH]c2)c1-c1ccc(Cl)cc1` gave a Ki in series [1] of 175 nM.
Take `N#Cc1c(N2CCOCC2)sc(-c2nnc[nH]2)c1-c1ccc(Cl)cc1Cl`: the inhibition at 3 µM at CYP2D6, against CYP2C9, against CYP1A2 and at CYP3A4 was under 30% each time. Further, the IC50 in [2] was determined as 35 nM. Also, the dose excreted in series [9] and in series [10] was under 1% throughout. Also, the hepatic extraction ratio in series [3] was found to be 0.3; in [7], 0.89; in series [8] it was 0.88. Moreover, the Ki amounted to 2470 nM in [4] and 0.35 nM in series [1]. The efflux ratio in the series on MDR1 (human) is 2.56.
